Measurements published in ChEMBL document CHEMBL1268946, “Discovery of 2-substituted benzoxazole carboxamides as 5-HT3 receptor antagonists” (Bioorg Med Chem Lett, 2010).
Activity calls are given as the source filed them. No cut-off for these calls is given here.

What was measured:
[1] = species: Homo sapiens; experiment: Inhibition of human nicotinic acetylcholine receptor at 1 uM
Method in brief: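 Single-concentration screen at 1 µM within a 68-membered off-target receptor panel; inhibition above 50% counted as significant.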

[2] = target: T1, 5-hydroxytryptamine receptor 3A (Homo sapiens, UniProt P46098); experiment: Binding affinity to human HT3A receptor
T1 sequence (P46098 whole entry): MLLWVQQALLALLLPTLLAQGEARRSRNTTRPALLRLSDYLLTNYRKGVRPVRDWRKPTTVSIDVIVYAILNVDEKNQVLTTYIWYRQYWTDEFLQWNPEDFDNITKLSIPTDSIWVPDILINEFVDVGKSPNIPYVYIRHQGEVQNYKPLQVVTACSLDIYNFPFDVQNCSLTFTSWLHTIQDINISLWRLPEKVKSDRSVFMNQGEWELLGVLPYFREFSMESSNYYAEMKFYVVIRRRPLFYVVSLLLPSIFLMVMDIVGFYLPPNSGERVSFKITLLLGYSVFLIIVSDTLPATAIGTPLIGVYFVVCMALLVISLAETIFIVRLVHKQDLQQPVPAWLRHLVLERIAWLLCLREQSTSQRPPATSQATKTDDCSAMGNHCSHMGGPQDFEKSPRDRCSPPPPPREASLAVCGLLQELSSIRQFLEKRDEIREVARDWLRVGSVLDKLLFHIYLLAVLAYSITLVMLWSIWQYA

[3] = target: Cytochrome P450 3A4 (Homo sapiens, UniProt P08684); experiment: Inhibition of human CYP3A4; assay type: ADME
Chain of Cytochrome P450 3A4 (P08684 whole entry): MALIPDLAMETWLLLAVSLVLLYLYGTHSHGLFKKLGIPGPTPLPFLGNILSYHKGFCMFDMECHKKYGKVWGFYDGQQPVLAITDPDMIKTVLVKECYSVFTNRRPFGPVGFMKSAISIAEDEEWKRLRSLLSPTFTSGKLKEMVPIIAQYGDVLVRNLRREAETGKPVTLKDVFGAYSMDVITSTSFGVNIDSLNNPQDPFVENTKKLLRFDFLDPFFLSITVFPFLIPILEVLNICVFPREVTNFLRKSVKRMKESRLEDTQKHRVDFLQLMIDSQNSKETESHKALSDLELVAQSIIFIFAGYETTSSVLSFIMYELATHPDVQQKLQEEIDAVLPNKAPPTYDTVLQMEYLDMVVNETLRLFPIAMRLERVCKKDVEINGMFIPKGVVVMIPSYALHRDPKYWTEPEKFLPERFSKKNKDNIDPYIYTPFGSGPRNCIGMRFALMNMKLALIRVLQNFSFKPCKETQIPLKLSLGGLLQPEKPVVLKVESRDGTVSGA

[4] = target: Voltage-gated inwardly rectifying potassium channel KCNH2 (Homo sapiens, UniProt Q12809); experiment: Inhibition of human ERG expressed in HEK cells by patch clamp technique
Chain of Voltage-gated inwardly rectifying potassium channel KCNH2 (Q12809 whole entry): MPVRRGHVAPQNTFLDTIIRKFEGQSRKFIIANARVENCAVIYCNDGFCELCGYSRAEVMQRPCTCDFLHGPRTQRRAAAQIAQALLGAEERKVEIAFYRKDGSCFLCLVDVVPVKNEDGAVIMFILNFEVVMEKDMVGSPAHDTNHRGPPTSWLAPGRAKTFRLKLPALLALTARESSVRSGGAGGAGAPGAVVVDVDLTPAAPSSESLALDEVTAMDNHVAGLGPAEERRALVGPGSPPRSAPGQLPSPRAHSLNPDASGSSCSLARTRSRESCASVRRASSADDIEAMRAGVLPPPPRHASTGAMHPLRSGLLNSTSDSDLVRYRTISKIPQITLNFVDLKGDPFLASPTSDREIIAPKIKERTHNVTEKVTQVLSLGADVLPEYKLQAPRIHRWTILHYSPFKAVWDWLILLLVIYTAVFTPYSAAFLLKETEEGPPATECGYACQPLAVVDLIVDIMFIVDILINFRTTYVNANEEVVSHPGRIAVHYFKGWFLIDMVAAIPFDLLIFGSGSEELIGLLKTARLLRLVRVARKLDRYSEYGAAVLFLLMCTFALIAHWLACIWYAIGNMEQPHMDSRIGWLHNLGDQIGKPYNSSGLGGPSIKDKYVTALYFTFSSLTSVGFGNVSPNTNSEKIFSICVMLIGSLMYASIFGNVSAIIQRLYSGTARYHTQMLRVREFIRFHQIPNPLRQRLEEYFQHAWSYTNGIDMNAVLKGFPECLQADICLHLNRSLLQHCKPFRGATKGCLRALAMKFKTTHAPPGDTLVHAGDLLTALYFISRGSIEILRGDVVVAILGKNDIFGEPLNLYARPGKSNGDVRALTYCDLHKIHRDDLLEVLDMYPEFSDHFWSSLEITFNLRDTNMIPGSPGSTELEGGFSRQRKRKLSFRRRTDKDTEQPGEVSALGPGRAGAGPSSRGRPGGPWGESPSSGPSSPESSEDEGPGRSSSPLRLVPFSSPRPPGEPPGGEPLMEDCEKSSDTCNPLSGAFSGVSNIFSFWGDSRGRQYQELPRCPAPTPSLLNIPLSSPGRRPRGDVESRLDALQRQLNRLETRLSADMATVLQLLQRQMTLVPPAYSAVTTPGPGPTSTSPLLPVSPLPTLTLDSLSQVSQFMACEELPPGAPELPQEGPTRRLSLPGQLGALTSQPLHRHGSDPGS

[5] = Bioavailability in rat at 10 mg/kg, po or 1 mg/kg, iv; assay type: ADME, organism-based; conditions: in vivo
[6] = Intrinsic clearance in human liver microsomes; assay type: ADME, Microsome
[7] = Inhibition of human CYP450; assay type: ADME
[8] = tested on: Mus musculus; experiment: Cardioprotective effect in po dosed mouse assessed as inhibition of 5-HT-induced bradycardia administered 1 hr prior to 5-HT challenge; assay type: functional
Method in brief: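 Murine von Bezold–Jarisch reflex assay. Test agents were given orally 1 h before a 0.1 mg/kg 5-HT challenge. Read-out was block of 5-HT-induced transient bradycardia.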

[9] = species: Mus musculus; conditions: 0.56 mg/kg
[10] = species: Mus musculus; conditions: 1.9 mg/kg
[11] = target: Cytochrome P450 2C19 (Homo sapiens, UniProt P33261); experiment: Inhibition of human CYP2C19; assay type: ADME
Chain of Cytochrome P450 2C19 (P33261 whole entry): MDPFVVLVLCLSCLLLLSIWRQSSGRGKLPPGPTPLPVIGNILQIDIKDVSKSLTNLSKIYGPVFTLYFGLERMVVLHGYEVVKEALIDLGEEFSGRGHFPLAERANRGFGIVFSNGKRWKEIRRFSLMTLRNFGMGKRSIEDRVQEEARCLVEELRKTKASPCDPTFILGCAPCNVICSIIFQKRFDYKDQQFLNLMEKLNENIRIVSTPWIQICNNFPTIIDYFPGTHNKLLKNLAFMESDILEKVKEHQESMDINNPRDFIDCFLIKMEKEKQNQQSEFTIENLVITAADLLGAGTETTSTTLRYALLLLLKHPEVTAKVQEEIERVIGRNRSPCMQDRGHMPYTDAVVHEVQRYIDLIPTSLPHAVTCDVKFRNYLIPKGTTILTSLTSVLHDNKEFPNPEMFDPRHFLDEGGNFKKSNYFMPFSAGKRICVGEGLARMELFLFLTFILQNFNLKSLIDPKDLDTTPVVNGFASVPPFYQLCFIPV

| SMILES | Ki [2] [nM] | microsomal CLint [6] [µL/min/mg] | other results |
| --- | --- | --- | --- |
| CN1[C@@H]2CCC[C@H]1C[C@H](NC(=O)c1cccc3oc(N4CCOCC4)nc13)C2 | 40 | 1 | inhibition [1]: > 50%; IC50 [3]: > 50000 nM; IC50 [4]: 1400 nM; bioavailability [5]: 35% |
| CCNc1nc2c(C(=O)N[C@@H]3CN4CCC3CC4)cccc2o1 | 36.4 |  |  |
| CNc1nc2c(C(=O)N[C@@H]3CN4CCC3CC4)cccc2o1 | 36.4 |  |  |
| CN1[C@@H]2CCC[C@H]1C[C@H](NC(=O)c1cccc3oc(-c4ccc(Cl)cc4)nc13)C2 | 18 |  |  |
| C[C@H]1COC[C@H](C)N1c1nc2c(C(=O)N[C@@H]3C[C@H]4CCC[C@@H](C3)N4C)cccc2o1 | 0.6 |  |  |
| CC[C@H]1COCCN1c1nc2c(C(=O)N[C@@H]3C[C@H]4CCC[C@@H](C3)N4C)cccc2o1 | 4.6 |  |  |
| Nc1nc2c(C(=O)N[C@@H]3CN4CCC3CC4)cccc2o1 | 13.8 | < 2 | IC50 [7]: > 100000 nM; ED50 [8]: 1.08 mg/kg |
| C[C@H]1CNCCN1c1nc2c(C(=O)N[C@@H]3C[C@H]4CCC[C@@H](C3)N4C)cccc2o1 | 16.5 |  |  |
| CN1[C@@H]2CCC[C@H]1C[C@H](NC(=O)c1cccc3nc(-c4ccccc4)oc13)C2 | 40.4 |  |  |
| CN1[C@@H]2CCC[C@H]1C[C@H](NC(=O)c1cccc3oc(-c4ccc(F)cc4)nc13)C2 | 16.3 |  |  |
| O=C(N[C@@H]1CN2CCC1CC2)c1cccc2oc(N3CCOCC3)nc12 |  | 0.6 | IC50 [3]: > 100000 nM; IC50 [4]: 3200 nM; bioavailability [5]: 100% |
| CC(C)N(C)c1nc2c(C(=O)N[C@@H]3CN4CCC3CC4)cccc2o1 | 66.5 |  |  |
| CCC[C@H]1COCCN1c1nc2c(C(=O)N[C@@H]3C[C@H]4CCC[C@@H](C3)N4C)cccc2o1 | 3.9 |  |  |
| CC(C)[C@H]1COCCN1c1nc2c(C(=O)N[C@@H]3C[C@H]4CCC[C@@H](C3)N4C)cccc2o1 | 5 |  |  |
| COc1ccc(-c2nc3cccc(C(=O)N[C@@H]4C[C@H]5CCC[C@@H](C4)N5C)c3o2)cc1 | 58.5 |  |  |
| CC[C@H]1COC[C@H](C)N1c1nc2c(C(=O)N[C@@H]3C[C@H]4CCC[C@@H](C3)N4C)cccc2o1 | 1 |  |  |
| CN1[C@@H]2CCC[C@H]1C[C@H](NC(=O)c1cccc3oc(C4CC4)nc13)C2 | 8.3 | 23.5 | IC50 [3]: > 50000 nM; bioavailability [5]: 32% |
| Nc1nc2c(C(=O)N[C@@H]3CN4CCC3CC4)cc(Cl)cc2o1 | 4.7 | 3 | IC50 [7]: > 30000 nM; IC50 [4]: 4800 nM; ED50 [8]: 0.4 mg/kg; inhibition [9]: Active |

| SMILES | Ki [2] [nM] | microsomal CLint [6] [µL/min/mg] | other results |
| --- | --- | --- | --- |
| CN1[C@@H]2CCC[C@H]1C[C@H](NC(=O)c1cccc3oc(N4CCNCC4)nc13)C2 | 72.2 |  |  |
| C[C@@H]1CN(c2nc3c(C(=O)N[C@@H]4C[C@H]5CCC[C@@H](C4)N5C)cccc3o2)C[C@H](C)O1 | 35.3 |  |  |
| CCN(CC)c1nc2c(C(=O)N[C@@H]3CN4CCC3CC4)cccc2o1 | 12.4 |  |  |
| Cc1nccn1CC1CCc2c(c3ccccc3n2C)C1=O (stereo not given) [ONDANSETRON] |  | 5.8 | bioavailability [5]: 21%; ED50 [8]: 0.54 mg/kg |
| CC(C)C[C@H]1COCCN1c1nc2c(C(=O)N[C@@H]3C[C@H]4CCC[C@@H](C3)N4C)cccc2o1 | 3.5 |  |  |
| O=C(N[C@@H]1CN2CCC1CC2)c1cccc2oc(C3CC3)nc12 | 32.7 | 4.5 | IC50 [3]: > 100000 nM; IC50 [4]: 700 nM; bioavailability [5]: 13% |
| C[C@H]1CNC[C@H](C)N1c1nc2c(C(=O)N[C@@H]3C[C@H]4CCC[C@@H](C3)N4C)cccc2o1 | 2.4 | < 2 | IC50 [4]: 6400 nM; inhibition [10]: Active; IC50 [11]: 1400 nM; ED50 [8]: 0.85 mg/kg |
| COc1ccc(-c2nc3c(C(=O)N[C@@H]4C[C@H]5CCC[C@@H](C4)N5C)cccc3o2)cc1 | 18.8 |  |  |
| Cc1[nH]cnc1CN1CCc2c(c3ccccc3n2C)C1=O [ALOSETRON] |  | 3 | bioavailability [5]: 100%; ED50 [8]: 0.02 mg/kg |
| CN1[C@@H]2CCC[C@H]1C[C@H](NC(=O)c1cccc3nc(-c4ccc(F)cc4)oc13)C2 | 94.9 |  |  |
| C[C@@H]1CNC[C@H](C)N1c1nc2c(C(=O)N[C@@H]3C[C@H]4CCC[C@@H](C3)N4C)cccc2o1 | 37.3 |  |  |
| COc1ccccc1-c1nc2c(C(=O)N[C@@H]3CN4CCC3CC4)cccc2o1 | 47.3 | 10.1 | IC50 [3]: > 50000 nM; IC50 [4]: 200 nM; bioavailability [5]: 100% |
| CN1[C@@H]2CCC[C@H]1C[C@H](NC(=O)c1cccc3oc(N4CCOC[C@@H]4C(C)(C)C)nc13)C2 | 2 |  |  |
| CN1[C@@H]2CCC[C@H]1C[C@H](NC(=O)c1cccc3nc(-c4ccc(Cl)cc4)oc13)C2 | 73.8 |  |  |
| C[C@@H]1CNC[C@@H](C)N1c1nc2c(C(=O)N[C@@H]3C[C@H]4CCC[C@@H](C3)N4C)cccc2o1 | 59.4 |  |  |
| COc1ccccc1-c1nc2c(C(=O)N[C@@H]3C[C@H]4CCC[C@@H](C3)N4C)cccc2o1 | 14.9 | 2.8 | IC50 [3]: 1100 nM; IC50 [4]: 400 nM; bioavailability [5]: 44% |
| CN1[C@@H]2CCC[C@H]1C[C@H](NC(=O)c1cccc3oc(-c4ccccc4)nc13)C2 | 15.1 |  |  |
